The list is not random: actives were taken first. Their share in the collection is about 2.3%.
ADAM17 inh = inhibits human ADAM17. recombinant ADAM17, EDANS/DABCYL FRET peptide cleavage. P78536. inhibition, % at 6.95 µM. hit rate 0.83% among 370,000. AID 720648;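 active means inhibition above the mean of compounds lying between control limits plus 3 SD, set per campaign, cut at about 8.5% in these data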;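 further: 0% = DMSO-only wells as the low control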
DDE Tn6 FP inh = disrupts Tn6 cyclic peptide binding to fibrin D-Dimer-E complex; AID 720509; inhibition, % at 8.3 µM; hit rate 0.21% among 370,000; Fibrin DD(E) TRITC-Tn6 fluorescence polarization displacement;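 active means inhibition above a per-campaign cutoff: mean of compounds within control limits plus 3 SD, cut at about 15% in these data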;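 further: 0% = median of all compound wells on the plate and 100% = blocking peptide control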
ADAM10 inh = inhibitors of human ADAM10; recombinant ADAM10, EDANS/DABCYL FRET peptide cleavage, 3 h; hit rate 0.62% among 370,000; inhibition, % at 7 µM; O14672;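 active means inhibition above a per-campaign cutoff equal to the mean of compounds falling between control-based bounds plus 3 SD, cut at about 20% in these data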;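 further: 0% = DMSO wells while the 100% control is not disclosed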
Target sequence (O14672 214-748 limits assumed): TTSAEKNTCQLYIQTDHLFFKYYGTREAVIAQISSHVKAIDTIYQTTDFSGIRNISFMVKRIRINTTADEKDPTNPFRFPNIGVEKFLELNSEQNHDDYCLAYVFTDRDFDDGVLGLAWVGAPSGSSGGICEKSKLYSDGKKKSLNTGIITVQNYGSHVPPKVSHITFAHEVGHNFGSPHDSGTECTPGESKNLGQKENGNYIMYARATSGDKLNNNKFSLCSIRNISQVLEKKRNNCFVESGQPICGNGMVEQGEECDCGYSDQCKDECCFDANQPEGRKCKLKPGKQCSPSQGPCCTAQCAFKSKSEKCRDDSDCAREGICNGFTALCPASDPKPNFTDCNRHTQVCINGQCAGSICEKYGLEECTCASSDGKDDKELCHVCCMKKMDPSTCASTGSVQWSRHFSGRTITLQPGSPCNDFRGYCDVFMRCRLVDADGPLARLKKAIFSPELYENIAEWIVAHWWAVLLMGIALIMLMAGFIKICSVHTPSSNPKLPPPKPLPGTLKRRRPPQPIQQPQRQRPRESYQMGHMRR
Tn7 DDE FP = DD(E)-Tn7 binding inhibition, primary FP screen; AID 720508; inhibition, % at 8.3 µM; FP displacement of FITC-Tn7 peptide from fibrin DD(E); 0% = median of compound wells per plate; hit rate 0.13% among 370,000; P02675;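 active means inhibition above the mean of compounds falling within the control limits plus 3 SD of them, cut at about 14% in these data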;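 further: 0% = plate median of compound wells and 100% = 10 µM Aha-Tn7 peptide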
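Test system: human clot-derived fibrin DD(E) complex / Quantity: 2 µM final DD(E) protein / Incubation: 10 min plus 3 h, room temperature / Measured by: fluorescence polarization / Benchmarks: high control of 10 µM Aha-Tn7 peptide / Replicates: singlicate testing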
PLC-beta3 inh = inhibitors of human phospholipase C beta3 | Q01970 | Purified PLC-beta3, fluorogenic substrate, fluorescence | inhibition, % at 12.2 µM | hit rate 0.18% among 370,000; in the data active means inhibition above about 11%;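 further: 0% = median of compound wells on plate and 100% = full blocker control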
PLCg1 inh = PLC-gamma1 (human) inhibition, primary screen; P19174; AID 720700; hit rate 0.84% among 370,000; purified PLC-gamma1, fluorogenic substrate, fluorescence; inhibition, % at 12.2 µM
ADAM10 confirm = human ADAM10 inhibition, confirmation; hit rate 1% among 2,100; ADAM10 QFRET peptide cleavage, EDANS fluorescence; shares compounds with ADAM10 inh; inhibition, % at 6.95 µM;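 active means inhibition above about 20% chosen separately for each screening run, limit read from the data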;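 further: 0% = DMSO wells and 100% = marimastat wells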
ADAM17 counter = ADAM17 inhibition, counter-screen for ADAM10 exosite hits | shares compounds with ADAM10 inh | ADAM17 QFRET peptide cleavage, EDANS fluorescence | inhibition, % at 6.95 µM | hit rate 0.5% among 2,100 | AID 743214;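 active means mean triplicate inhibition above the solvent-only control wells' mean plus 3 SD, cut at about 12% in these data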;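 further: 0% = DMSO wells and 100% = marimastat wells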
ADAM10 ctr = inhibits human ADAM10 in ADAM17 exosite counter-screen. shares compounds with ADAM17 inh. hit rate 47% among 2,900. inhibition, % at 6.95 µM. recombinant ADAM10, EDANS/DABCYL FRET peptide cleavage, 3 h;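 active means mean inhibition over the triplicate runs exceeds the activity threshold set in the earlier primary screen, cut at about 20% in these data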;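 further: 0% = DMSO wells and 100% = marimastat wells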
ADAM17 confirm = confirmation of inhibitors of human ADAM17; shares compounds with ADAM17 inh; recombinant ADAM17, EDANS/DABCYL QFRET peptide cleavage; inhibition, % at 6.95 µM; hit rate 65% among 2,900;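 active means mean inhibition across replicates above the hit cutoff set in the primary screen, cut at about 8.5% in these data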;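 further: 0% = DMSO wells and 100% = marimastat wells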
PLCgamma1 ctr = PLC-gamma1 inhibition, counter-screen for PLC-beta3 hits; inhibition, % at 12.3 µM; hit rate 3.1% among 3,300; shares compounds with PLCg1 inh; purified PLC-gamma1, fluorogenic substrate, fluorescence
PLCb3 confirm = confirmation of human PLC-beta3 inhibitors; purified PLC-beta3, fluorogenic substrate fluorescence; inhibition, % at 12.3 µM; hit rate 1% among 3,300; shares compounds with PLCg1 inh; in the data active means inhibition above about 11%
* = called active by the depositor; i = inactive; / = not tested or not shown. Unless noted, no stated cut-off is given here; in the data, active means inhibition above about 9.5%; inactive means the rest.

SMILES | ADAM17 inh | DDE Tn6 FP inh | ADAM10 inh | Tn7 DDE FP | PLC-beta3 inh | PLCg1 inh | ADAM10 confirm | ADAM17 counter | ADAM10 ctr | ADAM17 confirm | PLCgamma1 ctr | PLCb3 confirm
C=CCNCc1ccc(OC)cc1OC | -3 | 4 | -13 | 8 | -2 | 0 | / | / | / | / | / | /
C=CC[C@H](CC(=O)N(CCO)Cc1ccccc1)C(=O)N[C@@H](COC(=O)[C@@H](CC=C)CC(=O)OC(C)(C)C)Cc1c[nH]c2ccccc12 | 21* | 3 | 37* | -8 | 12* | 6 | 3 | 1 | 29* | 15* | -10 | -3
C[C@H]1[C@@H](NC(=O)c2ccc(C(C)(C)C)cc2)CC[C@@]23CCCN2C(=O)CCC[C@@H]13 | 1 | 0 | 1 | -2 | 2 | 4 | / | / | / | / | / | /
C#CCN(C[C@@H]1[C@@H](OC(=O)NC2CCCC2)[C@@H](OC(=O)NC2CCCC2)CN(C(=O)OC(C)C)N1C(=O)OC(C)C)S(=O)(=O)c1ccc(C)cc1 | 15* | -3 | 32* | -3 | 0 | 11* | 5 | 3 | 54* | 21* | -6 | -7
COc1ccccc1C(=O)OCC(=O)NC(C)CCc1ccccc1 (centres undefined) | 0 | 4 | 13 | -10 | 6 | 4 | / | / | / | / | / | /
COc1ccc(OC)c(-c2csc(NC(=O)COC(=O)C3(C)CC3(Cl)Cl)n2)c1 (centres undefined) | 18* | 1 | 39* | -7 | 0 | 16* | 10 | 3 | 18 | 12* | -2 | -4
COCCOC(=O)N(C)C[C@@H]1OCCCC[C@H](C)Oc2ccc(NC(=O)Nc3ccccc3)cc2C(=O)N([C@@H](C)CO)C[C@H]1C | -2 | 6 | -2 | 3 | 0 | 0 | / | / | / | / | / | /
CCOC(=O)C1CCCN(C(=O)c2cccc(S(=O)(=O)N(Cc3ccccc3)c3ccccc3OC)c2)C1 (centres undefined) | 14* | 5 | 30* | -7 | 2 | 9.7* | 4 | 1 | 25* | 12* | -6 | -3
C=CCC[C@@H](Cc1ccc(F)cc1)C(=O)OC[C@@H](NC(=O)[C@@H](CC=C)CC(=O)N(CCO)Cc1ccccc1)c1ccccc1 | 26* | -10 | 47* | -4 | 7 | 14* | 7 | 3 | 44* | 22* | -7 | -5
CCSc1ccc([C@@H]2[C@H]3C(=O)N(C)C(=O)[C@H]3[C@]3(C(=O)OC)CCCCN23)cc1 | 18* | 3 | 22* | 5 | 3 | 10* | 3 | 1 | -2 | 5 | -6 | -4
C=CCC[C@@H](Cc1ccc(F)cc1)C(=O)OC[C@@H]1CCCN1C(=O)[C@@H](CC=C)CC(=O)N[C@@H](CO)Cc1ccccc1 | 9.1* | 3 | 20 | 2 | 5 | 11* | / | / | 11 | 9.3* | -6 | 0
CCc1ccc(NC(=O)CO/N=C(\C)c2cc3ccccc3o2)cc1 | 13* | -7 | 24* | -7 | 0 | 3 | 6 | 2 | 18 | 13* | / | /
Cc1cccc(C)c1NC(=O)CN(C)CC(=O)Nc1cc(Cl)ccc1C#N | 0 | -3 | -5 | -7 | 3 | 4 | / | / | / | / | / | /
Cc1ccccc1Cn1cc(CN2[C@@H](CC(C)C)COc3cc(Br)ccc3S2(=O)=O)nn1 | -2 | -2 | 3 | -2 | 3 | 1 | / | / | / | / | / | /
CCN(c1ccc(OC)cc1)S(=O)(=O)c1nnc(NC(=O)C(C)C)s1 | -7 | 4 | 2 | 4 | -3 | -9 | / | / | / | / | / | /
COc1cc(NS(=O)(=O)c2ccc(C)cc2)c2ncccc2c1 | 7 | 5 | -7 | 0 | -54 | -62 | / | / | / | / | / | /
O=C1c2[nH]nc(-c3ccccc3O)c2C(c2ccc(F)cc2)N1Cc1ccco1 (centres undefined) | 7 | -10 | 10 | -1 | -6 | -8 | / | / | / | / | / | /
COc1ccccc1CN(C)C(=O)c1cc(C)nc2ccccc12 | 2 | 3 | -5 | 3 | -6 | -2 | / | / | / | / | / | /
CCO[C@H]1OC(C(=O)Nc2ccccc2)=C[C@@H](c2ccc(C(F)(F)F)cc2)[C@@H]1CCCO | 15* | -3 | 27* | -2 | 7 | 10* | 4 | 1 | 30* | 18* | -3 | 4
COc1ccc(Cn2nnnc2C(C(C)C)N(Cc2ccco2)Cc2cccs2)cc1 (centres undefined) | 13* | -2 | 20* | -1 | 14* | 14* | 2 | 1 | 20* | 13* | -2 | -1
CC(C)c1nc2c(s1)CCc1onc(-c3ccc(Cl)cc3)c1-2 | -1 | 7 | -1 | 7 | 1 | -2 | / | / | / | / | / | /
COc1ccccc1COC(=O)c1cccc(S(=O)(=O)N(C)Cc2ccccc2)c1 | 5 | -3 | 1 | 4 | -7 | -6 | / | / | / | / | / | /
Cc1ccc(CNCC(O)(c2ccccc2)c2ccc(Cl)cc2)cc1 (centres undefined) | 0 | 1 | 3 | 0 | 5 | 2 | / | / | / | / | / | /
COc1ccc([N+](=O)[O-])cc1NC(=S)NC(NC(=O)C(c1ccccc1)c1ccccc1)C(Cl)(Cl)Cl (centres undefined) | 19* | 1 | 32* | -6 | 8 | 12* | 9 | 3 | 29* | 14* | -4 | -1
COc1ccc([N+](=O)[O-])cc1N(CC(=O)NCCSc1ccc(C)cc1)S(C)(=O)=O | 0 | -1 | 3 | 4 | 1 | -1 | / | / | / | / | / | /
